# From ChEMBL document CHEMBL5724801, “EUbOPEN Chemogenomics Library - Multiplex” (2024)
# Several values for one entry are separate records, joined by “and”; a condition that tells them apart may be missing. Equal values may be shown once.
# Test system: U2OS
# Assay: Multiplex assay against U2OS
# Type: toxicity, cell-based
# Details: human
# Summary of the method: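 Phenotypes for tubulin, mitochondrial mass and membrane permeability are expressed as per cents of healthy-nucleus cells. Cells were stained live at seeding with Hoechst33342, BioTracker Green Microtubule Cytoskeleton Dye, MitoTracker Red and Annexin V Alexa Fluor 680, then imaged after compound addition on a CQ1 microscope at 37°C and 5% CO2. Machine-learning gating in CellPathfinder separated Hoechst high-intensity objects from normal cells, divided normal cells by nuclear state (healthy, pyknosed, fragmented) and divided pyknosed cells into mitotic or apoptotic.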
# [1] = 12 h, 1 µM, compound concentration 1 uM
# [2] = 12 h, 10 µM, compound concentration 10 uM
# [3] = 24 h, 1 µM, compound concentration 1 uM
# [4] = 24 h, 10 µM, compound concentration 10 uM
# [5] = 48 h, 1 µM, compound concentration 1 uM
# [6] = 48 h, 10 µM, compound concentration 10 uM
smiles,measurement,setting,value
CN1CCN2c3ccccc3Cc3ccccc3C2C1.Cl (configuration not stated) [MIANSERIN HYDROCHLORIDE],Population Apoptotic (%),[1],91% and 83%
same,Population Fragmented Nuclei (%),[1],35% and 16%
same,Population Healthy Nuclei (%),[1],56% and 77%
same,Population Hoechst High Intensity Objects (%),[1],3% and 1%
same,Population Membrane Permeable-Phenotype (%),[1],7% and 3%
same,Population Mitochondria Different-Phenotype (%),[1],4% and 3%
same,Population Mitotic Cells (%),[1],8% and 16%
same,Population Normal (%),[1],96% and 98%
same,Population Pyknosed Nuclei (%),[1],7% and 5%
same,Population Tubulin-Different-Phenotype (%),[1],5% and 2%
same,Total Cell Count,[1],162 and 109
same,Population Apoptotic (%),[2],78% and 86%
same,Population Fragmented Nuclei (%),[2],23% and 12%
same,Population Healthy Nuclei (%),[2],68% and 77%
same,Population Hoechst High Intensity Objects (%),[2],2% and 1%
same,Population Membrane Permeable-Phenotype (%),[2],7% and 1%
same,Population Mitochondria Different-Phenotype (%),[2],3% and 2%
same,Population Mitotic Cells (%),[2],21% and 13%
same,Population Normal (%),[2],97% and 98%
same,Population Pyknosed Nuclei (%),[2],8% and 10%
same,Population Tubulin-Different-Phenotype (%),[2],4% and 0%
same,Total Cell Count,[2],277 and 152
same,Population Apoptotic (%),[3],88% and 75%
same,Population Fragmented Nuclei (%),[3],34% and 23%
same,Population Healthy Nuclei (%),[3],56% and 70%
same,Population Hoechst High Intensity Objects (%),[3],1% and 2%
same,Population Membrane Permeable-Phenotype (%),[3],6% and 4%
same,Population Mitochondria Different-Phenotype (%),[3],1% and 3%
same,Population Mitotic Cells (%),[3],11% and 25%
same,Population Normal (%),[3],98% and 97%
same,Population Pyknosed Nuclei (%),[3],8% and 5%
same,Population Tubulin-Different-Phenotype (%),[3],4% and 3%
same,Total Cell Count,[3],197 and 142
same,Population Apoptotic (%),[4],69% and 93%
same,Population Fragmented Nuclei (%),[4],21% and 13%
same,Population Healthy Nuclei (%),[4],68% and 77%
same,Population Hoechst High Intensity Objects (%),[4],1% and 2%
same,Population Membrane Permeable-Phenotype (%),[4],9% and 7%
same,Population Mitochondria Different-Phenotype (%),[4],2% and 3%
same,Population Normal (%),[4],98% and 97%
same,Population Pyknosed Nuclei (%),[4],10% and 8%
same,Population Tubulin-Different-Phenotype (%),[4],2%
same,Total Cell Count,[4],319 and 183
same,Population Apoptotic (%),[5],78%
same,Population Fragmented Nuclei (%),[5],28% and 19%
same,Population Healthy Nuclei (%),[5],65% and 71%
same,Population Hoechst High Intensity Objects (%),[5],2% and 1%
same,Population Membrane Permeable-Phenotype (%),[5],5% and 4%
same,Population Mitochondria Different-Phenotype (%),[5],2% and 3%
same,Population Mitotic Cells (%),[5],21%
same,Population Normal (%),[5],97% and 98%
same,Population Pyknosed Nuclei (%),[5],5% and 9%
same,Population Tubulin-Different-Phenotype (%),[5],4% and 2%
same,Total Cell Count,[5],269 and 206
same,Population Apoptotic (%),[6],91% and 87%
same,Population Fragmented Nuclei (%),[6],18% and 15%
same,Population Healthy Nuclei (%),[6],71% and 73%
same,Population Hoechst High Intensity Objects (%),[6],4% and 2%
same,Population Membrane Permeable-Phenotype (%),[6],4%
same,Population Mitochondria Different-Phenotype (%),[6],2% and 3%
same,Population Mitotic Cells (%),[6],8% and 12%
same,Population Normal (%),[6],95% and 97%
same,Population Pyknosed Nuclei (%),[6],9% and 11%
same,Population Tubulin-Different-Phenotype (%),[6],1% and 2%
same,Total Cell Count,[6],397 and 285
Cc1cc(-c2ccc3c(c2)CC[C@H]3N2CC3(CCN(C(=O)Cc4cn5cc(C)sc5n4)CC3)C2)ncn1 [PF-5190457],Population Apoptotic (%),[1],82% and 63%
same,Population Fragmented Nuclei (%),[1],24% and 21%
same,Population Healthy Nuclei (%),[1],65% and 66%
same,Population Hoechst High Intensity Objects (%),[1],1% and 0%
same,Population Membrane Permeable-Phenotype (%),[1],7% and 4%
same,Population Mitochondria Different-Phenotype (%),[1],3%
same,Population Mitotic Cells (%),[1],17% and 36%
same,Population Normal (%),[1],98% and 100%
same,Population Pyknosed Nuclei (%),[1],9% and 11%
same,Population Tubulin-Different-Phenotype (%),[1],4% and 3%
same,Total Cell Count,[1],239 and 93
same,Population Apoptotic (%),[2],61% and 71%
same,Population Fragmented Nuclei (%),[2],18% and 14%
same,Population Healthy Nuclei (%),[2],66% and 74%
same,Population Hoechst High Intensity Objects (%),[2],2% and 1%
same,Population Membrane Permeable-Phenotype (%),[2],7% and 8%
same,Population Mitochondria Different-Phenotype (%),[2],5% and 10%
same,Population Mitotic Cells (%),[2],38% and 28%
same,Population Normal (%),[2],97% and 98%
same,Population Pyknosed Nuclei (%),[2],14% and 11%
same,Population Tubulin-Different-Phenotype (%),[2],5% and 6%
same,Total Cell Count,[2],238 and 126
same,Population Apoptotic (%),[3],69% and 33%
same,Population Fragmented Nuclei (%),[3],25% and 21%
same,Population Healthy Nuclei (%),[3],66% and 76%
same,Population Hoechst High Intensity Objects (%),[3],1% and 0%
same,Population Membrane Permeable-Phenotype (%),[3],8% and 6%
same,Population Mitochondria Different-Phenotype (%),[3],3% and 1%
same,Population Mitotic Cells (%),[3],30% and 66%
same,Population Normal (%),[3],98% and 99%
same,Population Pyknosed Nuclei (%),[3],8% and 2%
same,Population Tubulin-Different-Phenotype (%),[3],5% and 2%
same,Total Cell Count,[3],282 and 126
same,Population Apoptotic (%),[4],67% and 84%
same,Population Fragmented Nuclei (%),[4],18%
same,Population Healthy Nuclei (%),[4],72% and 69%
same,Population Hoechst High Intensity Objects (%),[4],2% and 1%
same,Population Membrane Permeable-Phenotype (%),[4],3% and 11%
same,Population Mitochondria Different-Phenotype (%),[4],0% and 8%
same,Population Mitotic Cells (%),[4],32% and 15%
same,Population Normal (%),[4],97% and 98%
same,Population Pyknosed Nuclei (%),[4],9% and 12%
same,Population Tubulin-Different-Phenotype (%),[4],1% and 4%
same,Total Cell Count,[4],295 and 154
same,Population Apoptotic (%),[5],84% and 66%
same,Population Fragmented Nuclei (%),[5],20% and 16%
same,Population Healthy Nuclei (%),[5],71% and 78%
same,Population Hoechst High Intensity Objects (%),[5],0% and 2%
same,Population Membrane Permeable-Phenotype (%),[5],7% and 4%
same,Population Mitochondria Different-Phenotype (%),[5],4% and 2%
same,Population Mitotic Cells (%),[5],15% and 33%
same,Population Normal (%),[5],99% and 97%
same,Population Pyknosed Nuclei (%),[5],8% and 5%
same,Population Tubulin-Different-Phenotype (%),[5],4% and 2%
same,Total Cell Count,[5],402 and 184
same,Population Apoptotic (%),[6],74% and 76%
same,Population Fragmented Nuclei (%),[6],16% and 18%
same,Population Healthy Nuclei (%),[6],71%
same,Population Hoechst High Intensity Objects (%),[6],3%
same,Population Membrane Permeable-Phenotype (%),[6],5% and 11%
same,Population Mitochondria Different-Phenotype (%),[6],2% and 6%
same,Population Mitotic Cells (%),[6],25% and 23%
same,Population Normal (%),[6],96%
same,Population Pyknosed Nuclei (%),[6],12% and 10%
same,Population Tubulin-Different-Phenotype (%),[6],3% and 4%
same,Total Cell Count,[6],389 and 217
CC(C)COc1ccc(CNC(=O)N(Cc2ccc(F)cc2)C2CCN(C)CC2)cc1 [PIMAVANSERIN],Population Apoptotic (%),[1],84% and 100%
same,Population Fragmented Nuclei (%),[1],23% and 11%
same,Population Healthy Nuclei (%),[1],67% and 80%
same,Population Hoechst High Intensity Objects (%),[1],2% and 0%
same,Population Membrane Permeable-Phenotype (%),[1],6%
same,Population Mitochondria Different-Phenotype (%),[1],3% and 4%
same,Population Mitotic Cells (%),[1],16% and 0%
same,Population Normal (%),[1],97% and 99%
same,Population Pyknosed Nuclei (%),[1],9% and 7%
same,Population Tubulin-Different-Phenotype (%),[1],5% and 6%
same,Total Cell Count,[1],265 and 136
same,Population Apoptotic (%),[2],67% and 71%
same,Population Fragmented Nuclei (%),[2],23% and 18%
same,Population Healthy Nuclei (%),[2],48% and 54%
same,Population Hoechst High Intensity Objects (%),[2],5% and 4%
same,Population Membrane Permeable-Phenotype (%),[2],48% and 26%
same,Population Mitochondria Different-Phenotype (%),[2],73% and 70%
same,Population Mitotic Cells (%),[2],32% and 28%
same,Population Normal (%),[2],94% and 95%
same,Population Pyknosed Nuclei (%),[2],27% and 26%
same,Population Tubulin-Different-Phenotype (%),[2],77% and 52%
same,Total Cell Count,[2],202 and 124
same,Population Apoptotic (%),[3],92% and 78%
same,Population Fragmented Nuclei (%),[3],22% and 11%
same,Population Healthy Nuclei (%),[3],67% and 80%
same,Population Hoechst High Intensity Objects (%),[3],2% and 1%
same,Population Membrane Permeable-Phenotype (%),[3],10% and 11%
same,Population Mitochondria Different-Phenotype (%),[3],4% and 8%
same,Population Mitotic Cells (%),[3],7% and 21%
same,Population Normal (%),[3],97% and 98%
same,Population Pyknosed Nuclei (%),[3],9% and 8%
same,Population Tubulin-Different-Phenotype (%),[3],6%
same,Total Cell Count,[3],294 and 163
same,Population Apoptotic (%),[4],88% and 79%
same,Population Fragmented Nuclei (%),[4],28% and 16%
same,Population Healthy Nuclei (%),[4],40% and 50%
same,Population Hoechst High Intensity Objects (%),[4],10% and 3%
same,Population Membrane Permeable-Phenotype (%),[4],32% and 30%
same,Population Mitochondria Different-Phenotype (%),[4],67% and 75%
same,Population Mitotic Cells (%),[4],11% and 20%
same,Population Normal (%),[4],89% and 96%
same,Population Pyknosed Nuclei (%),[4],31% and 33%
same,Population Tubulin-Different-Phenotype (%),[4],49%
same,Total Cell Count,[4],214 and 135
same,Population Apoptotic (%),[5],87% and 92%
same,Population Fragmented Nuclei (%),[5],19% and 12%
same,Population Healthy Nuclei (%),[5],68% and 76%
same,Population Hoechst High Intensity Objects (%),[5],2% and 1%
same,Population Membrane Permeable-Phenotype (%),[5],6% and 5%
same,Population Mitochondria Different-Phenotype (%),[5],5%
same,Population Mitotic Cells (%),[5],12% and 7%
same,Population Normal (%),[5],97% and 98%
same,Population Pyknosed Nuclei (%),[5],12% and 11%
same,Population Tubulin-Different-Phenotype (%),[5],4% and 2%
same,Total Cell Count,[5],393 and 234
same,Population Apoptotic (%),[6],98% and 95%
same,Population Fragmented Nuclei (%),[6],38%
same,Population Healthy Nuclei (%),[6],19% and 15%
same,Population Hoechst High Intensity Objects (%),[6],13% and 8%
same,Population Membrane Permeable-Phenotype (%),[6],40% and 66%
same,Population Mitochondria Different-Phenotype (%),[6],56% and 80%
same,Population Mitotic Cells (%),[6],1% and 4%
same,Population Normal (%),[6],86% and 91%
same,Population Pyknosed Nuclei (%),[6],42% and 45%
same,Population Tubulin-Different-Phenotype (%),[6],54% and 71%
same,Total Cell Count,[6],222 and 146
